Published values gathered from unrelated publications.
Medium: plasma

CCCC[C@@H]1NC(=O)[C@H](Cc2ccc(O)cc2)NC(=O)[C@@H]2CCCN2C(=O)[C@H](CC(=O)O)NC(=O)[C@H](C)NC(=O)[C@H](Cc2ccccc2)NC(=O)[C@@H]2CSCCC(=O)N3CN(CN(C3)C(=O)CCSC[C@H](NC(C)=O)C(=O)N[C@@H](CC(C)(C)C)C(=O)N[C@@H](CCC(=O)O)C(=O)N[C@@H](CCC(=O)O)C(=O)N[C@H](CCCCNC(=O)CCc3cn(CCOCCOCCOCCN(CCOCCOCCOCCC(=O)N[C@H]4CSCCC(=O)N5CN6CN(C5)C(=O)CCSC[C@H](NC(=O)[C@@H](CC(=O)O)NC(=O)[C@H](Cc5cccc7ccccc57)NC(=O)[C@@H]5CCCN5C4=O)C(=O)N[C@@H](CCSC)C(=O)N[C@@H](CCCCNC(=N)N)C(=O)N[C@@H](CC(=O)O)C(=O)N[C@@H](Cc4c[nH]c5ccccc45)C(=O)N[C@@H](CO)C(=O)N[C@@H]([C@@H](C)O)C(=O)N4CCC[C@H]4C(=O)N4C[C@H](O)C[C@H]4C(=O)N[C@@H](Cc4c[nH]c5ccccc45)C(=O)N[C@H](C(N)=O)CSCCC6=O)CCOCCOCCOCCn4cc(CCC(=O)NCCCC[C@H]5NC(=O)[C@H](CCC(=O)O)NC(=O)[C@H](CCC(=O)O)NC(=O)[C@H](CC(C)(C)C)NC(=O)[C@@H](NC(C)=O)CSCCC(=O)N6CN7CN(C6)C(=O)CCSC[C@H](NC(=O)[C@H](Cc6ccc(O)cc6)NC(=O)[C@@H]6CCCN6C5=O)C(=O)N[C@@H](Cc5ccccc5)C(=O)N[C@@H](C)C(=O)N[C@@H](CC(=O)O)C(=O)N5CCC[C@H]5C(=O)N[C@@H](Cc5ccc(O)cc5)C(=O)N[C@@H](CCCC)C(=O)N[C@H](C(N)=O)CSCCC7=O)nn4)nn3)C(=O)N3CCC[C@H]3C(=O)N[C@@H](Cc3ccc(O)cc3)C(=O)N2)C(=O)CCSC[C@@H](C(N)=O)NC1=O — half-life (rat; intravenous; 2 mg/kg): 2.1 h
O=C([O-])C(=O)[O-].[NH-][C@@H]1CCCC[C@H]1[NH-].[Pt+4] (relative stereo) — half-life (rat; intravenous; 5 mg/kg): 3.1 h
[2H]C([2H])([2H])n1cc2cc(Nc3nc(=O)n(Cc4ncn(C)n4)c(=O)n3Cc3cc(F)c(F)cc3F)c(Cl)cc2n1 — half-life (male Sprague-Dawley rat; oral; 25 mg/kg): 3.39 h
COC(=O)C(NC(=O)c1cn(CCCCCF)c2ccccc12)C(C)(C)C (stereo not shown) — half-life (male Sprague-Dawley rat; subcutaneous; 50 µg/kg): 6.89 h
[2H]C([2H])(c1cc(F)c(F)cc1F)n1c(=O)n(Cc2ncn(C)n2)c(=O)[nH]/c1=N\c1cc2cn(C)nc2cc1Cl — half-life (male Sprague-Dawley rat; oral; 25 mg/kg): 4.16 h
CN1CCN(Cc2ccc(NC(=O)c3cncc(C#Cc4cnc(N)c5ncccc45)c3)cc2C(F)(F)F)CC1 — half-life (rat; intravenous; 2 mg/kg): 3.4 h
N=c1c2c(-c3ccccc3)c(-c3ccccc3)n(Cc3ccccc3)c2ncn1[C@H]1CC[C@H](O)CC1 — half-life (male Sprague-Dawley rat; oral; 2 mg/kg; single dose): 8.9 h
Cl.Cl.O=C(CCN1CCCCC1)c1ccc(-c2ccc(C(=O)CCN3CCCCC3)cc2)cc1 — half-life (Sprague-Dawley rat; intravenous; 5 mg/kg): 0.08 h
CCCCCn1nc(C(=O)Nc2cccc3ccccc23)c2ccccc21 — half-life (male Long-Evans rat; intraperitoneal; 3 mg/kg): 5.4 h
CSCC[C@H](NC(=O)COCCOCCNC(=O)COCCOCCNC(=O)CC[C@H](NC(=O)CCCCCCCCCCCCCCCCC(=O)O)C(=O)O)C(=O)N[C@H]1CSSC[C@@H](C(=O)NCC(=O)N[C@@H](CO)C(=O)NCC(=O)N[C@@H](CO)C(=O)N[C@@H](CC(=O)O)C(=O)N[C@@H](Cc2ccc(O)cc2)C(=O)N[C@@H](CCCCN)C(=O)N[C@@H](CC(=O)O)C(=O)N[C@@H](CC(=O)O)C(=O)N[C@@H](CC(=O)O)C(=O)N[C@@H](CC(=O)O)C(=O)N[C@@H](CCCCN)C(N)=O)NC(=O)[C@H](Cc2ccccc2)NC(=O)[C@@H]2CCCN2C(=O)[C@H](Cc2c[nH]c3ccccc23)NC(=O)[C@H](CC(C)C)NC(=O)[C@H](CCSC)NC(=O)[C@H](Cc2c[nH]cn2)NC(=O)[C@H](Cc2ccccc2)NC(=O)[C@H](Cc2c[nH]cn2)NC(=O)[C@H]([C@@H](C)O)NC(=O)[C@H](Cc2ccccc2)NC1=O — half-life (male Sprague-Dawley rat; intravenous): 10.7 h
Cn1cnc(Cn2c(=O)[nH]/c(=N\c3cc4cn(C)nc4cc3Cl)n(Cc3cc(F)c(F)cc3F)c2=O)n1 — half-life (male Sprague-Dawley rat; oral; 25 mg/kg): 3.86 h
CCCC[C@@H]1NC(=O)[C@H](Cc2ccc(O)cc2)NC(=O)[C@@H]2CCCN2C(=O)[C@H](CC(=O)O)NC(=O)[C@H](C)NC(=O)[C@H](Cc2ccccc2)NC(=O)[C@@H]2CSCCC(=O)N3CN(CN(C3)C(=O)CCSC[C@@H](C(=O)N[C@@H](CNC(=O)CCc3cn(CCOCCOCCOCCN(CCOCCOCCOCCC(=O)N[C@H]4CSCCC(=O)N5CN6CN(C5)C(=O)CCSC[C@H](NC(=O)[C@@H](CC(=O)O)NC(=O)[C@H](Cc5cccc7ccccc57)NC(=O)[C@@H]5CCCN5C4=O)C(=O)N[C@@H](CCSC)C(=O)N[C@@H](CCCCNC(=N)N)C(=O)N[C@@H](CC(=O)O)C(=O)N[C@@H](Cc4c[nH]c5ccccc45)C(=O)N[C@@H](CO)C(=O)N[C@@H]([C@@H](C)O)C(=O)N4CCC[C@H]4C(=O)N4C[C@H](O)C[C@H]4C(=O)N[C@@H](Cc4c[nH]c5ccccc45)C(=O)N[C@H](C(N)=O)CSCCC6=O)CCOCCOCCOCCn4cc(CCC(=O)NC[C@H](NC(=O)[C@@H]5CSCCC(=O)N6CN7CN(C6)C(=O)CCSC[C@H](NC(=O)[C@H](Cc6ccc(O)cc6)NC(=O)[C@@H]6CCCN6C(=O)[C@@H](C)NC(=O)[C@H](CCC(=O)O)NC(=O)[C@@H]6CCCN6C(=O)[C@H](CC(C)(C)C)NC(=O)[C@@H](NC(C)=O)CSCCC7=O)C(=O)N[C@@H](Cc6ccccc6)C(=O)N[C@@H](C)C(=O)N[C@@H](CC(=O)O)C(=O)N6CCC[C@H]6C(=O)N[C@@H](Cc6ccc(O)cc6)C(=O)N[C@@H](CCCC)C(=O)N5)C(N)=O)nn4)nn3)C(N)=O)NC1=O)C(=O)CCSC[C@H](NC(C)=O)C(=O)N[C@@H](CC(C)(C)C)C(=O)N1CCC[C@H]1C(=O)N[C@@H](CCC(=O)O)C(=O)N[C@H](C)C(=O)N1CCC[C@H]1C(=O)N[C@@H](Cc1ccc(O)cc1)C(=O)N2 — half-life (rat; intravenous; 2 mg/kg): 3.6 h
CCN1CC2(CCN(CCc3cc(F)ccc3F)CC2)O[C@H](C)C1=O — half-life (Wistar rat; intraperitoneal; 3 mg/kg; single dose): 0.333 h
Cc1ncc(C)n2nc(/C=C/c3nc(N4CCCC4)cc(N4CCOCC4)n3)nc12 — half-life (male Sprague-Dawley rat; oral; 0.3 mg/kg): 6 h
CC(=O)N[C@@H](C)C(=O)N[C@H]1CSSC[C@@H](C(=O)O)NC(=O)[C@H](Cc2ccccc2)NC(=O)[C@@H]2CCCN2C(=O)[C@H](Cc2c[nH]c3ccccc23)NC(=O)[C@H](CC(C)C)NC(=O)[C@H](CC(C)C)NC(=O)[C@H](CC(=O)O)NC(=O)[C@H](Cc2ccccc2)NC(=O)[C@H](Cc2c[nH]cn2)NC(=O)[C@H]([C@@H](C)O)NC(=O)[C@H](Cc2ccccc2)NC1=O — half-life (male Sprague-Dawley rat; intravenous): 0.0303 h
O=C(Nc1cccnn1)N1CCN([C@@H]2CCOc3cc(C(F)(F)F)ccc32)CC1 — half-life (male Sprague-Dawley rat; oral; 1 mg/kg): 5.5 h
